In ChEMBL document CHEMBL2010657, “Cytotoxic angucycline class glycosides from the deep sea actinomycete Streptomyces lusitanus SCSIO LR32” (J Nat Prod, 2012) one finds IC50 data, which are given here for eight molecules.

What all share (assay type): functional, cell-based
One test has as its system B16. The test is described as follows: Cytotoxicity against mouse B16 cells after 48 hrs by MTT assay. The note with it: B16, 48 h. In short, it runs like this:
(§1)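 Cells grown in RPMI 1640 with 10% FBS at 37 °C, 5% CO2. Seeded at 2 × 10^3 cells/well and allowed 12 h before adding compounds in DMSO at various concentrations. After 48 h exposure, MTT (1 mg/mL in PBS) added for 4 h at 37 °C. Formazan dissolved in DMSO and read at A550. Viability taken as treated/untreated A550 × 100. IC50 reported. 5-FU and doxorubicin served as positive controls.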
In general terms: Tetrazolium dyes change colour on reduction, which living cells bring about.

The subject of a further test is HepG2. As to the kind of experiment: Cytotoxicity against human HepG2 cells after 48 hrs by MTT assay. Particulars: HepG2, 48 h. In outline:
as §1

For a further test, the system named is SW1990. As to the kind of experiment: Cytotoxicity against human SW1990 cells after 48 hrs by MTT assay. The note with it: SW1990, 48 h. In short, it runs like this: as §1
In another test the test system is HeLa. As to the kind of experiment: Cytotoxicity against human HeLa cells after 48 hrs by MTT assay. In short, it runs like this: as §1
Another test concerns NCI-H460. As to the kind of experiment: Cytotoxicity against human NCI-H460 cells after 48 hrs by MTT assay. The note with it: NCI-H460, 48 h. In short, it runs like this:
as §1

The test system of the next test is MCF7. The test is described as follows: Cytotoxicity against human MCF7 cells after 48 hrs by MTT assay. The note with it: MCF7, 48 h. In short, it runs like this: as §1

pIC50: −log10 of the molar value. Where only a bound is given, the exact number is not on record here.

As usually defined, the pIC50 is the IC50 on a negative log10 scale, so that one unit is a factor of ten. A low value points to a high IC50. Regarding `COc1cccc2c1C(=O)c1c(O)c3c(c(O)c1C2=O)C[C@@](O)(C(=O)CO)C[C@@H]3O[C@H]1C[C@H](N)[C@H](O)[C@H](C)O1` [DOXORUBICIN], the pIC50 is 5.77 in the test on B16; 5.15 in the test on HepG2; under 4.00 in the test with SW1990; 5.28 in the test with HeLa; 4.96 in the test with NCI-H460; 5.16 in the test with MCF7.
In the case of `O=c1[nH]cc(F)c(=O)[nH]1` [FLUOROURACIL], the pIC50 with B16 was 4.48; in the test with HepG2, 4.47; in the test on SW1990 it was 4.35; with HeLa, 4.37; in the test on NCI-H460, 4.54; in the test with MCF7, 4.46.
With `C[C@@H]1O[C@@H](O[C@H]2CC[C@H](O[C@H]3[C@H](O)C[C@H](c4ccc5c(c4O)C(=O)c4ccc(C[C@](C)(CC(=O)O)O[C@H]6CC[C@H](O[C@H]7CCC(=O)[C@H](C)O7)[C@H](C)O6)c(O)c4C5=O)O[C@@H]3C)O[C@H]2C)CCC1=O` [GRINCAMYCIN B], the pIC50 with B16 is 5.68; in the test on HepG2, 5.07; in the test on SW1990, 4.96; in the test with HeLa, 5.19; with NCI-H460 it was under 4.00; with MCF7, 4.92.
Take `C[C@@H]1O[C@@H](O[C@H]2CC[C@H](O[C@H]3[C@H](O)C[C@H](c4ccc5c(c4O)C(=O)c4ccc(C[C@@](C)(O)CC(=O)O)c(O)c4C5=O)O[C@@H]3C)O[C@H]2C)CCC1=O` [GRINCAMYCIN C]: the pIC50 was under 4.00 in the test with B16; 4.51 with HepG2; 4.51 with SW1990; under 4.00 with HeLa; under 4.00 in the test with NCI-H460; 4.96 with MCF7.
Take `C[C@@H]1O[C@@H](O[C@H]2CC[C@H](O[C@@](C)(CC(=O)O)Cc3ccc4c(c3O)C(=O)c3ccc([C@H]5C[C@H]6O[C@H]7CC(=O)[C@H](C)O[C@H]7O[C@@H]6[C@@H](C)O5)c(O)c3C4=O)O[C@H]2C)CCC1=O` [GRINCAMYCIN D]: the pIC50 with B16 was 5.01; in the test with HepG2, 5.01; in the test on SW1990, 4.66; with HeLa, 4.92; in the test on NCI-H460, 4.52; in the test on MCF7, 5.21.
Regarding `C[C@@H]1O[C@@H](O[C@H]2CC[C@H](O[C@H]3[C@H](O)C[C@H](c4ccc5c(c4O)C(=O)c4cc6c(c(O)c4C5=O)C[C@@](C)(O[C@H]4CC[C@H](O[C@H]5CCC(=O)[C@H](C)O5)[C@H](C)O4)CC6=O)O[C@@H]3C)O[C@H]2C)CCC1=O` [GRINCAMYCIN E], the pIC50 is 5.27 with B16; 4.96 in the test with HepG2; 4.80 with SW1990; 4.96 in the test on HeLa; under 4.00 with NCI-H460; 5.06 in the test on MCF7.
As for `C[C@@H]1O[C@@H](O[C@H]2CC[C@H](O[C@@H]3C[C@H](C4=Cc5c(-c6ccc(O)cc6)c(=O)oc6c7c(c(O)c(c56)C4=O)C=C[C@]4(O)C[C@@](C)(O[C@H]5CC[C@H](O[C@H]6CCC(=O)[C@H](C)O6)[C@H](C)O5)CC(=O)[C@]74O)O[C@H](C)[C@H]3O)O[C@H]2C)CCC1=O` [GRINCAMYCIN F], the pIC50 in the test on B16, in the test on HepG2, with SW1990, in the test with HeLa, with NCI-H460 and in the test with MCF7 was under 4.00 in each case.
On to `C[C@@H]1O[C@@H](O[C@H]2CC[C@H](O[C@H]3[C@H](O)C[C@H](c4ccc5c(c4O)C(=O)C4=C(C5=O)[C@@]5(O)C(=O)C[C@](C)(O[C@H]6CC[C@H](O[C@H]7CCC(=O)[C@H](C)O7)[C@H](C)O6)C[C@@]5(O)C=C4)O[C@@H]3C)O[C@H]2C)CCC1=O` [GRINCAMYCIN], for which the pIC50 in the test on B16 was 5.96; in the test with HepG2, 5.28; in the test with SW1990 it was 5.19; in the test on HeLa, 5.28; in the test on NCI-H460, 4.96; with MCF7 it was 5.68.
